The results in this text go back to ChEMBL document CHEMBL1811836, “Probes for narcotic receptor mediated phenomena. Part 42: synthesis and in vitro pharmacological characterization of the N-methyl and N-phenethyl analogues of the racemic ortho-c and para-c oxide-bridged phenylmorphans” (Bioorg Med Chem, 2011).

For assay [1], the target named is T1, Mu-type opioid receptor (Homo sapiens, UniProt P35372). Briefly: Displacement of [3H]DAMGO from human recombinant mu opioid receptor expressed in CHO cells after 2 hrs by liquid scintillation counting. The format is cell-based. (In general: In a radioligand displacement assay an active substance lowers the binding of a labelled ligand.)
T1 sequence (P35372 whole entry): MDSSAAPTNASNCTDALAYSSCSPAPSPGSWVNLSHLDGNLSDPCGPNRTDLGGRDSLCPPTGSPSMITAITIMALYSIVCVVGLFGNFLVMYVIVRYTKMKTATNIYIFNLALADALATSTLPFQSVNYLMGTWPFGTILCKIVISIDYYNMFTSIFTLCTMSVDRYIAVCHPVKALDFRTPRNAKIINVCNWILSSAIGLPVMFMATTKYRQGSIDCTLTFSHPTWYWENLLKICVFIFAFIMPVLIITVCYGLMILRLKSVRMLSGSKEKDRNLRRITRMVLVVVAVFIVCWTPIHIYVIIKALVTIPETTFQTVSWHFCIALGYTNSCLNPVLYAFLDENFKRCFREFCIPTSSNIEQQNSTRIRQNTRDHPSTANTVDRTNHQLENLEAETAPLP
For assay [2], the target named is Delta-type opioid receptor (Homo sapiens, UniProt P41143). Briefly: Displacement of [3H]DADLE from human recombinant delta opioid receptor expressed in recombinant hDOR-CHO cells after 2 hrs by liquid scintillation counting. The format is cell-based. The method, boiled down: (§1)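 Membranes from stably transfected hDOR-CHO or hKOR-CHO cells, washed in ice-cold 10 mM Tris-HCl pH 7.4. Binding in 50 mM Tris-HCl pH 7.4 with protease inhibitors, about 30 µg protein per tube. Radioligand about 2 nM against 10 drug concentrations, triplicate, 2 h at 25 °C, GF/B filtration.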
Sequence of Delta-type opioid receptor (P41143 whole entry): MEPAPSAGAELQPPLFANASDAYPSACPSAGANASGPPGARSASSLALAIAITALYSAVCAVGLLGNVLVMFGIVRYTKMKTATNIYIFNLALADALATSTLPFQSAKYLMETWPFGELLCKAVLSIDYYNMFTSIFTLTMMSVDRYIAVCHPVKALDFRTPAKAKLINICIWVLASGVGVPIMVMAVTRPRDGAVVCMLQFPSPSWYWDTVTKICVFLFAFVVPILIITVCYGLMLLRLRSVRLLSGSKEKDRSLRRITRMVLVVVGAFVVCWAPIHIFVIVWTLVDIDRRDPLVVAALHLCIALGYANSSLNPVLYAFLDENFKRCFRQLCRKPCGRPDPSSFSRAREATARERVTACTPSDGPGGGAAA

Assay [3] deals with T2, Kappa-type opioid receptor (Homo sapiens, UniProt P41145). Briefly: Displacement of [3H]U69,593 from human recombinant kappa opioid receptor expressed in CHO cells after 2 hrs by liquid scintillation counting. In kind it is cell-based. The essentials:
as §1

Assay [4] has as its target T1, Mu-type opioid receptor. Briefly: Ratio of naloxone Ke to compound Ke for human mu opioid receptor.
Assay [5] concerns the target T1, Mu-type opioid receptor. Briefly: Ratio of morphine Ki to compound Ki for human mu opioid receptor.
The species named for assay [6] is Homo sapiens. Briefly: Selectivity ratio Ki for human kappa opioid receptor to Ki for human mu opioid receptor. The essentials:
(§2)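 Ki values from radioligand displacement on membranes of stably transfected human receptor CHO cells. […] Incubation 2 h at 25 °C, triplicate, filtration. Ki from pooled logistic IC50 by Cheng-Prusoff; ratio taken against the MOR Ki.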

For assay [7], the species on record is Homo sapiens. Briefly: Selectivity ratio Ki for human delta opioid receptor to Ki for human mu opioid receptor. The essentials: as §2
Assay [8] addresses T2, Kappa-type opioid receptor. Conditions: CHO.

T2 sequence (P41145 whole entry): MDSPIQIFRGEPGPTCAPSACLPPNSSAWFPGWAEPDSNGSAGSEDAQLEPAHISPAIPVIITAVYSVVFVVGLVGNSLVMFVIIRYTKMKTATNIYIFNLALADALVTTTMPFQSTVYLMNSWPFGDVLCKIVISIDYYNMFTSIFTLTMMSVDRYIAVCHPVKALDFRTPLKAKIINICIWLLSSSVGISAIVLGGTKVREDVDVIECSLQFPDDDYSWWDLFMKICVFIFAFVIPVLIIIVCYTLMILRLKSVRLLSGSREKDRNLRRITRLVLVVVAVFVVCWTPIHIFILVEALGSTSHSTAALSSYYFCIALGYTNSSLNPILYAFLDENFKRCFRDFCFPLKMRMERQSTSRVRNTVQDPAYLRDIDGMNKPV

Turning to `CN1C[C@H]2Oc3c(O)cccc3[C@@]23CCC[C@@H]1C3` (relative stereo), the Ki in assay [1] was 619 nM; in assay [2], over 5200 nM; in assay [3] it was over 40000 nM.

In the case of `CN1C[C@H]2Oc3ccc(O)cc3[C@@]23CCC[C@@H]1C3` (relative stereo), the Ki in assay [1] is 1500 nM; in assay [2] it was over 5200 nM; in assay [3], 1080 nM.

On to `Oc1ccc2c(c1)[C@]13CCC[C@H](C1)N(CCc1ccccc1)C[C@H]3O2` (relative stereo), for which the inhibition constant (Ki) in assay [1] stood at 67 nM; in assay [2] it was 1250 nM; in assay [3], 1230 nM.

Take `Oc1cccc2c1O[C@@H]1CN(CCc3ccccc3)[C@@H]3CCC[C@]21C3` (relative stereo): the Ratio Ke in assay [4] was determined as 3. Further, the results for the Ki in assay [1], in assay [2] and in assay [3] were 1.1 nM, 1230 nM and 51 nM, respectively. Moreover, the Ratio Ki in assay [5] worked out at 2; in assay [6] it was 50; in assay [7], 1200. Moreover, the Ke in assay [8] amounted to 1.79 nM.

Broadly, the Ki is the equilibrium dissociation constant of an inhibitor or competing ligand from its target.
